One data set can be described thus: Tumor uptake. The data set is classed as in vivo. To be noted: nude, mouse, tumor (MDA-MB-435 M4A4 xenograft), iv, 10 nmol. Put shortly: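 After imaging, mice were euthanized with isoflurane. 30 mg of each tissue was homogenized in 100 μl Tris pH 7.6 with 1% SDS, heated to 85 °C for 10 min, microwaved 10 s and spun at 20,500 × g for 15 min, then imaged. Tissue-specific spiked standards calibrated fluorescence. SUV = tissue peptide molality ÷ injected dose (mol/kg body weight). Values are means ± S.D.; two-tailed t tests.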

A further data set concerns PyMT mammary tumors. The experiment in a line: Fluorescence imaging contrast in PyMT tumor-bearing mice. The data set is classed as in vivo, mouse. To be noted: PyMT mice, Cy5-labeled ACPP i.v., 6 h; data not shown. An outline of the steps: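 PyMT transgenic mice bearing spontaneous mammary tumors were anesthetized with ketamine 80 mg/kg plus midazolam 5 mg/kg (1:1) and weighed. They were injected via the tail vein with Cy5 peptide: free peptide 100 μl of 100 μM (10 nmol) or albumin-reactive peptide 100 μl of 30 μM (3 nmol). Maestro imaging (ex 640 ± 24 nm, em >700 nm) was done at 6 h or 48 h, comparing tumor with adjacent normal tissue.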

A further data set has as its target trypsin (Bos taurus, UniProt P00760). The experiment in a line: Cleavage by purified trypsin. To be noted: Cy5-labeled ACPP, gel (supplemental Fig. 4). The format is in vitro ADME, bovine. Put shortly:
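Commercial active-form purified enzyme at 50 nm was incubated with 5 μm Cy5-labeled peptide in the manufacturer's recommended buffer. Samples were mixed with Tricine sample buffer, boiled 1 min, and resolved on 10–20% Tricine acrylamide gels. Gels were imaged quantitatively at excitation 628 ± 20 nm and emission >700 nm, and the percentage of cleaved versus uncleaved peptide was quantified.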

The subject of the next data set is plasmin. The experiment in a line: 50 nM plasmin. The conditions noted are these: human recombinant, 37 °C, up to 2 h.
The test system of another data set is neutrophil elastase. The experiment in a line: 50 nM enzyme in the manufacturer's recommended buffer. The conditions noted are these: up to 4 h.
Another data set relates to matriptase. The experiment in a line: matriptase.
In the next data set the test system is legumain. The experiment in a line: legumain.
In another data set the test system is MMP-8. The experiment in a line: MMP-8.
For a further data set, the system named is MMP-13. The experiment in a line: MMP-13.
The test system of the next data set is enterokinase. The experiment in a line: enterokinase. The conditions noted are these: up to 2 h.
Data set [1] has as its system prostate-specific antigen. The experiment in a line: prostate-specific antigen. The conditions noted are these: up to 2 h.
A further data set has as its system hepsin. The experiment in a line: hepsin. To be noted: up to 2 h.
Data set [2] in a line: Effect of inhibitors on cleavage of RLQLKL ACPP by tumor extract. The data set is classed as biochemical, mouse. To be noted: 5 μM Cy5-labeled RLQLKL ACPP, tumor extract 2.0 to 0.25%; 60 μM α1-antitrypsin; gel. An outline of the steps:
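Fresh tumor tissue was gently homogenized in PBS on ice and spun at 14,000 × g for 1 min; the supernatant served as the extract. The 5 μm Cy5 peptide was digested at 37 °C in PBS containing 1 μm ZnCl2, with or without 60 μm α1-antitrypsin. Aliquots were taken from 20 min to 18 h, with the 2-h point reported. Cleavage was quantified by Tricine gel and fluorescence imaging.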

A short description of data set [3]: Effect of inhibitors on cleavage of RLQLKL ACPP by PyMT tumor cystic fluid. The data set is classed as biochemical, mouse. To be noted: 5 μM Cy5-labeled RLQLKL ACPP, 2% cystic fluid, 2 h; 5 mM Ca-DTPA, 50 μM TPEN, 18 μM SB3CT, 50 nM GM6001, 0.26 μM prinomastat, 150 nM aprotinin, 100 μM leupeptin, 60 μM α1-antitrypsin; gel. An outline of the steps:
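Cystic fluid was aspirated by syringe from surgically exposed fluid-filled mammary tumor nodules of PyMT mice. The 5 μm Cy5 peptide was incubated at 37 °C for 2 h in PBS with 1 μm ZnCl2. Inhibitors were used at manufacturer-recommended concentrations, including 10 μm E-64, 1 μm pepstatin A, protease inhibitor mixture III (1:1000) and mixture III plus DTPA. Cleavage was read by Tricine gel electrophoresis and Cy5 fluorescence imaging.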

Sequence of trypsin (P00760 24-246): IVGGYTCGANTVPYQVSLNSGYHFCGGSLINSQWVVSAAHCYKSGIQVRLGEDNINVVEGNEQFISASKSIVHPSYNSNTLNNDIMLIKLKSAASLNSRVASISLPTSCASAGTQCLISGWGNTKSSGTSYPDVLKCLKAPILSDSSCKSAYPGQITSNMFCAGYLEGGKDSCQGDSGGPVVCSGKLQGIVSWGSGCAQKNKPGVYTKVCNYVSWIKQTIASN

With `CC[N+]1=C(C=CC=CC=C2N(CCCCCC(=O)NCCN3C(=O)CC(SC[C@@H](NC(=O)[C@@H](CCCNC(=N)N)NC(=O)[C@@H](CCCNC(=N)N)NC(=O)[C@@H](CCCNC(=N)N)NC(=O)[C@@H](CCCNC(=N)N)NC(=O)[C@@H](CCCNC(=N)N)NC(=O)[C@@H](CCCNC(=N)N)NC(=O)[C@@H](CCCNC(=N)N)NC(=O)[C@@H](CCCNC(=N)N)NC(=O)[C@@H](CCCNC(=N)N)NC(=O)[C@@H](CC(C)C)NC(=O)[C@@H](CCCCN)NC(=O)[C@@H](CC(C)C)NC(=O)[C@@H](CCC(N)=O)NC(=O)[C@@H](CC(C)C)NC(=O)[C@@H](CCCNC(=N)N)NC(=O)CCCCCNC(=O)[C@@H](CCC(=O)O)NC(=O)[C@@H](CCC(=O)O)NC(=O)[C@@H](CCC(=O)O)NC(=O)[C@@H](CCC(=O)O)NC(=O)[C@@H](CCC(=O)O)NC(=O)[C@@H](CCC(=O)O)NC(=O)[C@@H](CCC(=O)O)NC(=O)[C@@H](CCC(=O)O)NC(=O)[C@H](N)CCC(=O)O)C(N)=O)C3=O)c3ccc(S(=O)(=O)O)cc3C2(C)C)C(C)(C)c2cc(S(=O)(=O)[O-])ccc21` (stereo partly shown) [rlqlkl], the SUV at 6 h in the data set “Tumor uptake” was 0.34 ± 0.16 SUV.

With GMMYRS [GMMYRS ACPP], the “fluorescence contrast in tumors relative to adjacent normal tissue (in words)” value with PyMT mammary tumors is reported as “little fluorescence contrast”. Moreover, the “cleavage by trypsin (in words)” value at trypsin was “efficiently cleaved”.

For H2N-e9-(ahx)-RLQLK(Ac)L-r9-c-(Cy5)-NH2, the not cleaved result with plasmin is on record as “not cleaved by plasmin (2 h)”. The fragment found entry in the data set on neutrophil elastase was “K(Ac)Lr9c-(Cy5), major”.

Consider NH2-e9-(ahx)-RLQLKL-r9-c-(Cy5)-NH2, for which the not cleaved result in the data set on matriptase is “no cleavage”; with legumain, “no cleavage”; in the data set on MMP-8 it was “no cleavage”; with MMP-13 it was “no cleavage”; with enterokinase, “less than 3% cleavage”; in data set [1] it was “less than 3% cleavage”. Moreover, the not cleaved result in the data set on hepsin was “less than 3% cleavage”.

Consider RTRYED [RTRYED ACPP], for which the “fluorescence contrast in tumors relative to adjacent normal tissue (in words)” value in the data set on PyMT mammary tumors was “little fluorescence contrast”. For the same compound, the “cleavage by trypsin (in words)” value on trypsin is given as “efficiently cleaved”.

Take “α1-antitrypsin: natural inhibitor of elastase [reference compound]”: in [2], the “inhibition of tumor extract cleavage of RLQLKL ACPP (in words)” value is recorded as “significantly inhibited”. Also, the “inhibition of cystic fluid cleavage of RLQLKL ACPP (in words)” value in data set [3] is listed as “inhibited”.

Values taken from article PMC2903386 (The Journal of Biological Chemistry, 2010).
